22 molecules from PMC10548181 (RSC Advances, 2023) can be followed below.

In test [1] the test system is human liver carcinoma (HepG-2). Nature of the test: MTT anti-proliferative assay on HepG-2. It is filed as cell-based. Conditions: HepG2, 48 h, read-out: IC50 (μM) ± SD HepG-2, MTT, 48 h, HepG-2. The essentials: (§1)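 Cells grown at 37 °C in humidified 5% CO2 and seeded at 5 × 10^4 per well. Exposed 48 h at 37 °C to a concentration series of test compound, or doxorubicin as positive control, in serum-free medium with DMSO. MTT solution (2.5 mg ml−1) added for 4 h, formazan dissolved in DMSO, absorbance read at 590 nm. Viability taken as percent of untreated control; technical triplicate, three biological replicates, mean ± SD; IC50 by probit analysis.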
(In general: Tetrazolium assays rely on reduction of a dye to a coloured formazan, in cell work by metabolically active cells.)

In test [2] the test system is HCT-116 (human colorectal carcinoma). Briefly: MTT anti-proliferative assay on HCT-116. The class given is cell-based. As to conditions: HCT-116, 48 h, read-out: IC50 (μM) ± SD HCT-116. The method in brief:
as §1

The test system of test [3] is MCF-7 (human breast adenocarcinoma). Nature of the test: MTT anti-proliferative assay on MCF-7. The class given is cell-based. As to conditions: MCF7, 48 h, read-out: IC50 (μM) ± SD MCF-7, MTT, 48 h, MCF-7. The essentials: as §1
Another test addresses EGFR (Homo sapiens, UniProt P00533). Briefly: In vitro EGFR kinase activity assay. The class given is biochemical.
The next test addresses mTOR (Homo sapiens, UniProt P42345). Briefly: In vitro m-TOR activity assay. The class given is biochemical.
A further test addresses PI3Kβ (p110β/p85α) (Homo sapiens, UniProt P42338). Briefly: In vitro PI3K activity assay. It is filed as biochemical.
In test [4] the test system is MCF-7 cells. Nature of the test: Cell cycle analysis. The class given is cell-based, human. The method in brief:
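MCF-7 cells seeded at 8 × 10^4, held overnight at 37 °C with 5% CO2, then treated 48 h with test compound. Pelleted at 300 g for 5 min and fixed in 70% ethanol on ice for 15 min. Flow cytometry run within 1 h of staining.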

For test [5], the system named is MCF-7 cells. Briefly: Apoptosis assay. The class given is cell-based, human.

Sequence of EGFR (P00533 25-1210): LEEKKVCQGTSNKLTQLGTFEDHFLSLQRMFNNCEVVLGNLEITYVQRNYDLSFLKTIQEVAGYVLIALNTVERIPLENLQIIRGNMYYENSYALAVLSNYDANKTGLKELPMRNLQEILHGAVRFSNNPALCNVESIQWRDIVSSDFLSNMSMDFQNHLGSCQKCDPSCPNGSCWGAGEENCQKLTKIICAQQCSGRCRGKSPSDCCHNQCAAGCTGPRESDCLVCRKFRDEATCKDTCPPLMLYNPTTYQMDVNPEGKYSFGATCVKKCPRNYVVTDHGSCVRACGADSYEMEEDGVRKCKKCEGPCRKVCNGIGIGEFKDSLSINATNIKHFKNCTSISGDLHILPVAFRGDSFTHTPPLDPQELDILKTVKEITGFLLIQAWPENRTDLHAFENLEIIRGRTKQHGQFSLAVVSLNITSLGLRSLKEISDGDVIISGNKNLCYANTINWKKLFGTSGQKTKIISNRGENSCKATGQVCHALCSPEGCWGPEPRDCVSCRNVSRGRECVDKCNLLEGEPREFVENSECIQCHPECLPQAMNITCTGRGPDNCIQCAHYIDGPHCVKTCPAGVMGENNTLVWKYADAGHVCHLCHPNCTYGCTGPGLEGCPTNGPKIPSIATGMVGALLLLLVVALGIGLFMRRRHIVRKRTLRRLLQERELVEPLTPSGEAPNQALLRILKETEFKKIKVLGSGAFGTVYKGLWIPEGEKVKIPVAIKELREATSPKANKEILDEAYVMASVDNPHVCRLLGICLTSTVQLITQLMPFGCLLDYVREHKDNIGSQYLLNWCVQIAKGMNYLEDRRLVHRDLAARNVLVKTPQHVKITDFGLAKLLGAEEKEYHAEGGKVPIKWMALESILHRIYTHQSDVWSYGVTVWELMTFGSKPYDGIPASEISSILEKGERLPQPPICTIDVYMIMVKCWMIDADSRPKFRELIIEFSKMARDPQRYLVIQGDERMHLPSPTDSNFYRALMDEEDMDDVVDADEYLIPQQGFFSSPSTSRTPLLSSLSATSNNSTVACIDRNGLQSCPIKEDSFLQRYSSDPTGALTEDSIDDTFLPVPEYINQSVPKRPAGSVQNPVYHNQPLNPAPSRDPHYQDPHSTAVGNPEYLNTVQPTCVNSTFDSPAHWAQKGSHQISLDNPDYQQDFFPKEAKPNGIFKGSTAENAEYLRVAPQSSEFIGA
Sequence of PI3Kβ (p110β/p85α) (P42338 whole entry): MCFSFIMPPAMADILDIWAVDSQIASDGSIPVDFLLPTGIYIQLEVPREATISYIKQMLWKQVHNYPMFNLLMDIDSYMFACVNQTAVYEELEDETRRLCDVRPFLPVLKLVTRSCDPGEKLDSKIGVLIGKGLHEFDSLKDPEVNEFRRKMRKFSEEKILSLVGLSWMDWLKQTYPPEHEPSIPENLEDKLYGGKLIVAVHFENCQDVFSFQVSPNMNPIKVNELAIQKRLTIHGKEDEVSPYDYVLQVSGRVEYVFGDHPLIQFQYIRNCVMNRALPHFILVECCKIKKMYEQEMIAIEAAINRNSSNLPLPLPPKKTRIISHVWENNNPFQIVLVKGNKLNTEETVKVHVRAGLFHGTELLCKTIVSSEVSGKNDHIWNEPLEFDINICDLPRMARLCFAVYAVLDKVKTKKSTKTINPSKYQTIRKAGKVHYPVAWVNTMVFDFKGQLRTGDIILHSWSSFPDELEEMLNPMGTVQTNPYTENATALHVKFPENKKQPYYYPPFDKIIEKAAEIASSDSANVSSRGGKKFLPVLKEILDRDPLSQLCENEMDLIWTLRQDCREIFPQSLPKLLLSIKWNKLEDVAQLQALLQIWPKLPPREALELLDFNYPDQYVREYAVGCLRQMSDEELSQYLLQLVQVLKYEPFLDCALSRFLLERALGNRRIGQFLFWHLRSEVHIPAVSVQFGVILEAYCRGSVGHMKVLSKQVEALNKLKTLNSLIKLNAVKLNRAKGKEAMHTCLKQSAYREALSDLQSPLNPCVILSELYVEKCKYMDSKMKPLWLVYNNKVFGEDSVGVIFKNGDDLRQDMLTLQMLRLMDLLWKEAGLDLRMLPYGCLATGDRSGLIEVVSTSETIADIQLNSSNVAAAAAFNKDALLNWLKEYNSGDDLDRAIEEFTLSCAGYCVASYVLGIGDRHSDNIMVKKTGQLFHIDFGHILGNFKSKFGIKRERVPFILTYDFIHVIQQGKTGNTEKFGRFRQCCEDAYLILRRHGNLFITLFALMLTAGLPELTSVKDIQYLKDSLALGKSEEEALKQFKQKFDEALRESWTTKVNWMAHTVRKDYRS
Sequence of PI3Kβ (p110β/p85α) (P27986 whole entry partner): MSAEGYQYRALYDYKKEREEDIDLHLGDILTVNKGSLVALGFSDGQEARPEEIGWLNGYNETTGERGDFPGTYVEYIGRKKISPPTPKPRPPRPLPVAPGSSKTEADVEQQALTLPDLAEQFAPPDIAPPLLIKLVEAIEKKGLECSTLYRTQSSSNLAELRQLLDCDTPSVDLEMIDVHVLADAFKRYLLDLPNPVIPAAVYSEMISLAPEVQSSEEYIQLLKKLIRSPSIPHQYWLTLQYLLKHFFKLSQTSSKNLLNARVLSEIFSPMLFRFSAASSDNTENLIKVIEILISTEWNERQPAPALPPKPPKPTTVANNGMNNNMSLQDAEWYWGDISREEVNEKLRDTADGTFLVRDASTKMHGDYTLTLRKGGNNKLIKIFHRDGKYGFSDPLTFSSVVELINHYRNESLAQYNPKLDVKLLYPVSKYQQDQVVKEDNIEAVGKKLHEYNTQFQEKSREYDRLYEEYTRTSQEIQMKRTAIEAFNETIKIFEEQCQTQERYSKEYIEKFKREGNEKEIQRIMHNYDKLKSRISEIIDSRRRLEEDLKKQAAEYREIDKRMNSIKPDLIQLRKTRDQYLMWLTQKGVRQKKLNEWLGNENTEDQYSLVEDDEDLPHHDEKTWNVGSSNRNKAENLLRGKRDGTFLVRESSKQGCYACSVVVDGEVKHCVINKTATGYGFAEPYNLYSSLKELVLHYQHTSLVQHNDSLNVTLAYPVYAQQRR

As usually defined, the IC50 is the concentration that gives 50% inhibition. Consider `CC(=NN=c1[nH]c(C)cs1)c1c(O)c2ccccc2oc1=O` [Compound 3a, 3-{1-[(4-Methyl-3H-thiazol-2-ylidene)-hydrazono]-ethyl}-4-hydroxy-2H-chromen-2-one], for which the figures for the IC50 in test [1], in test [2] and in test [3] were 42.5 ± 4.1 µM, 32.6 ± 3.1 µM and 34.5 ± 3.6 µM, respectively.

For the molecule `CC(=O)c1sc(=NN=C(C)c2c(O)c3ccccc3oc2=O)n(C)c1C` [Compound 4b, 3-{1-[(5-Acetyl-3,4-dimethyl-3H-thiazol-2-ylidene)-hydrazono]-ethyl}-4-hydroxy-2H-chromen-2-one], the IC50 in test [1] is 57.1 ± 4.3 µM; in test [2] it was 24.3 ± 2.7 µM; in test [3], 32.7 ± 3.5 µM.

Regarding `CC(=NN=c1scc(-c2ccccc2)n1C)c1c(O)c2ccccc2oc1=O` [Compound 5b, 3-{1-[(3-Methyl-4-phenyl-3H-thiazol-2-ylidene)-hydrazono]-ethyl}-4-hydroxy-2H-chromen-2-one], the half-maximal inhibitory concentration (IC50) in test [1] is 66.4 ± 5.6 µM; in test [2] it was 42.4 ± 4.1 µM; in test [3], 34.6 ± 2.9 µM.

`CCn1c(C)c(N=Nc2ccc(C)cc2)sc1=NN=C(C)c1c(O)c2ccccc2oc1=O` [Compound 9f, 3-{1-[(3-Ethyl-4-methyl-5-(4-tolyl)azo-3H-thiazol-2-ylidene)-hydrazono]-ethyl}-4-hydroxy-2H-chromen-2-one]: the results for the IC50 in test [1], in test [2] and in test [3] were 82.1 ± 6.1 µM, 40.1 ± 4.7 µM and 17.8 ± 1.1 µM, respectively.

With `CC(=O)c1sc(=NN=C(C)c2c(O)c3ccccc3oc2=O)[nH]c1C` [Compound 4a, 3-{1-[(5-Acetyl-4-methyl-3H-thiazol-2-ylidene)-hydrazono]-ethyl}-4-hydroxy-2H-chromen-2-one], the IC50 in test [1] came to 48.8 ± 3.1 µM; in test [2] it was 31.4 ± 3.1 µM; in test [3], 25.6 ± 3.1 µM.

With `CC(=NN=c1sc(N=Nc2ccccc2)c(C)n1C)c1c(O)c2ccccc2oc1=O` [Compound 9b, 3-{1-[(3,4-Dimethyl-5-phenylazo-3H-thiazol-2-ylidene)-hydrazono]-ethyl}-4-hydroxy-2H-chromen-2-one], the IC50 came out at 64.1 ± 5.5 µM in test [1], 37.9 ± 2.5 µM in test [2] and 32.3 ± 3.5 µM in test [3].

Take `CCOC(=O)c1sc(=NN=C(C)c2c(O)c3ccccc3oc2=O)n(CC)c1C` [Compound 6c, 3-Ethyl-4-methyl-2-{[1-(4-hydroxy-2-oxo-2H-chromen-3-yl)-ethylidene]-hydrazono}-2,3-dihydro-thiazole-5-carboxylic acid ethyl ester]: the IC50 in test [1] was found to be 45.1 ± 4.1 µM; in test [2] it was 24.7 ± 1.6 µM; in test [3], 20.7 ± 2.1 µM.

For `CC(=NN=c1sc(N=Nc2ccc(C)cc2)c(C)n1C)c1c(O)c2ccccc2oc1=O` [Compound 9e, 3-{1-[(3,4-Dimethyl-5-(4-tolyl)azo-3H-thiazol-2-ylidene)-hydrazono]-ethyl}-4-hydroxy-2H-chromen-2-one], the IC50 was determined as 74.4 ± 5.9 µM in test [1], 55.2 ± 5.1 µM in test [2] and 23.3 ± 1.9 µM in test [3].

On to `CC(=NN=C1SC(C)C(=O)N1C)c1c(O)c2ccccc2oc1=O` (centres unmarked) [Compound 8b, 3,5-Dimethyl-2-{[1-(4-hydroxy-2-oxo-2H-chromen-3-yl)-ethylidene]-hydrazono}-thiazolidin-4-one], for which the values for the IC50 in test [1], in test [2] and in test [3] were 67.2 ± 4.9 µM, 44.8 ± 4.5 µM and 26.1 ± 3.5 µM, respectively.

As for `CCn1c(C)csc1=NN=C(C)c1c(O)c2ccccc2oc1=O` [Compound 3c, 3-{1-[(3-Ethyl-4-methyl-3H-thiazol-2-ylidene)-hydrazono]-ethyl}-4-hydroxy-2H-chromen-2-one], the IC50 in test [1] stood at 68.2 ± 5.6 µM; in test [2], 36.3 ± 3.5 µM; in test [3] it was 36.5 ± 4.2 µM.

For the molecule `CCn1c(C)c(C(C)=O)sc1=NN=C(C)c1c(O)c2ccccc2oc1=O` [Compound 4c, 3-{1-[(5-Acetyl-3-ethyl-4-methyl-3H-thiazol-2-ylidene)-hydrazono]-ethyl}-4-hydroxy-2H-chromen-2-one], the IC50 in test [1] worked out at 62.5 ± 3.9 µM; in test [2] it was 38.9 ± 3.2 µM; in test [3], 33.7 ± 3.2 µM.

With `CC(=NN=c1[nH]c(C)c(N=Nc2ccc(C)cc2)s1)c1c(O)c2ccccc2oc1=O` [Compound 9d, 3-{1-[(4-Methyl-5-(4-tolyl)azo-3H-thiazol-2-ylidene)-hydrazono]-ethyl}-4-hydroxy-2H-chromen-2-one], the IC50 in test [1] is 57.2 ± 4.6 µM; in test [2] it was 45.6 ± 4.2 µM; in test [3] it was 26.3 ± 2.5 µM.

With `CNC(=S)NN=C(C)c1c(O)c2ccccc2oc1=O` [Compound 2b, 4-Methyl-1-(1-(4-hydroxy-2-oxo-2H-chromen-3-yl)ethylidene)thiosemicarbazide], the 50% inhibitory concentration (IC50) in test [1] came out at 48.1 ± 3.9 µM; against EGFR, 2.28 ± 0.14 µM; against mTOR, 2.96 ± 0.18 µM; at PI3Kβ (p110β/p85α) it was 1.33 ± 0.074 µM; in test [2], 7.2 ± 0.6 µM; in test [3] it was 13.6 ± 1.5 µM.

On to `CCOC(=O)c1sc(=NN=C(C)c2c(O)c3ccccc3oc2=O)n(C)c1C` [Compound 6b, 3,4-Dimethyl-2-{[1-(4-hydroxy-2-oxo-2H-chromen-3-yl)-ethylidene]-hydrazono}-2,3-dihydro-thiazole-5-carboxylic acid ethyl ester], for which the IC50 in test [1] was found to be 41.4 ± 2.9 µM; on EGFR it was 0.563 ± 0.03 µM; against mTOR, 1.45 ± 0.08 µM; at PI3Kβ (p110β/p85α) it was 0.361 ± 0.02 µM; in test [2], 5.9 ± 0.7 µM; in test [3] it was 11.2 ± 1.1 µM.

`COc1cccc2c1C(=O)c1c(O)c3c(c(O)c1C2=O)C[C@@](O)(C(=O)CO)C[C@@H]3O[C@H]1C[C@H](N)[C@H](O)[C@H](C)O1` [Doxorubicin, reference compound]: the results for the IC50 in test [1], in test [2] and in test [3] were 63.2 ± 5.8 µM, 21.8 ± 2.9 µM and 16.7 ± 1.5 µM, respectively.

Consider `CCOC(=O)c1sc(=NN=C(C)c2c(O)c3ccccc3oc2=O)[nH]c1C` [Compound 6a, 4-Methyl-2-{[1-(4-hydroxy-2-oxo-2H-chromen-3-yl)-ethylidene]-hydrazono}-2,3-dihydro-thiazole-5-carboxylic acid ethyl ester], for which the IC50 in test [1] worked out at 57.2 ± 4.3 µM; against EGFR it was 0.184 ± 0.01 µM; against mTOR, 0.719 ± 0.04 µM; against PI3Kβ (p110β/p85α) it was 0.131 ± 0.007 µM; in test [2], 20.4 ± 1.9 µM; in test [3], 6.4 ± 0.5 µM. The “effect on cell cycle progression” value in the test with MCF-7 cells [4] is “cell growth arrest at S phase”. For the same molecule, the effect on apoptosis entry with MCF-7 cells [5] is “increase in the early and late cellular apoptosis”.

Consider `CCN1C(=O)C(C)SC1=NN=C(C)c1c(O)c2ccccc2oc1=O` (centres unmarked) [Compound 8c, 3-Ethyl-5-methyl-2-{[1-(4-hydroxy-2-oxo-2H-chromen-3-yl)-ethylidene]-hydrazono}-thiazolidin-4-one], for which the IC50 in test [1] was 80.2 ± 5.9 µM; in test [2], 44.9 ± 4.3 µM; in test [3], 7.4 ± 0.9 µM.

`CC(=NN=c1scc(C)n1C)c1c(O)c2ccccc2oc1=O` [Compound 3b, 3-{1-[(3,4-Dimethyl-3H-thiazol-2-ylidene)-hydrazono]-ethyl}-4-hydroxy-2H-chromen-2-one]: the IC50 in test [1] was 46.1 ± 3.7 µM; in test [2] it was 27.2 ± 2.9 µM; in test [3], 34.9 ± 3.1 µM.

For `CC(=NN=c1[nH]c(C)c(N=Nc2ccccc2)s1)c1c(O)c2ccccc2oc1=O` [Compound 9a, 3-{1-[(4-Methyl-5-phenylazo-3H-thiazol-2-ylidene)-hydrazono]-ethyl}-4-hydroxy-2H-chromen-2-one], the values for the IC50 in test [1], in test [2] and in test [3] were 71.2 ± 5.1 µM, 33.9 ± 2.8 µM and 33.4 ± 2.8 µM, respectively.

Take `CC(=NN=C1NC(=O)C(C)S1)c1c(O)c2ccccc2oc1=O` (centres unmarked) [Compound 8a, 5-Methyl-2-{[1-(4-hydroxy-2-oxo-2H-chromen-3-yl)-ethylidene]-hydrazono}-thiazolidin-4-one]: the IC50 came out at 42.4 ± 3.5 µM in test [1], 38.3 ± 4.2 µM in test [2] and 27.4 ± 1.9 µM in test [3].

Turning to `CCn1c(C)c(N=Nc2ccccc2)sc1=NN=C(C)c1c(O)c2ccccc2oc1=O` [Compound 9c, 3-{1-[(3-Ethyl-4-methyl-5-phenylazo-3H-thiazol-2-ylidene)-hydrazono]-ethyl}-4-hydroxy-2H-chromen-2-one], the results for the IC50 in test [1], in test [2] and in test [3] were 60.9 ± 4.8 µM, 47.2 ± 4.5 µM and 32.8 ± 2.8 µM, respectively.

On to `CC(=NN=C1SCC(=O)N1C)c1c(O)c2ccccc2oc1=O` [Compound 7b, 3-Methyl-2-{[1-(4-hydroxy-2-oxo-2H-chromen-3-yl)-ethylidene]-hydrazono}-thiazolidin-4-one], for which the values for the IC50 in test [1], in test [2] and in test [3] were 65.7 ± 5.1 µM, 41.2 ± 3.9 µM and 32.8 ± 3.5 µM, respectively.
